From ChEMBL document CHEMBL4689842, “EUbOPEN Chemogenomics Library wave 1” (2021)

Experiments:
Type in all cases: toxicity, cell-based
HEK-293T = test: Incucyte cell viability with HEK293T; details: human, 10 µM, compound concentration 10 uM; further: filed as whole numbers so only -1 and 0 and 1 occur
U2OS [1] = test: Multiplex assay against U2OS; details: human
Summary of the method: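 At seeding, live cells were stained with Hoechst33342, BioTracker Green Microtubule Cytoskeleton Dye, MitoTracker Red and Annexin V Alexa Fluor 680. After compound addition they were imaged on a CQ1 microscope at 37°C and 5% CO2, and CellPathfinder machine-learning gating sorted them into Hoechst high-intensity objects or normal cells, with normal cells further split into healthy, pyknosed or fragmented nuclei and pyknosed cells into mitotic or apoptotic. Tubulin, mitochondrial-mass and membrane-permeability phenotypes are given as per cents of cells with healthy nuclei.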

U2OS [2] = test: Incucyte cell viability with U2OS; details: human, 10 µM, compound concentration 10 uM; further: filed as whole numbers so only -1 and 0 and 1 occur
[3] = 6 h, replicate number 1, timepoint 6 hours
[4] = 12 h, replicate number 1, timepoint 12 hours
[5] = 18 h, replicate number 1, timepoint 18 hours
[6] = 24 h, replicate number 1, timepoint 24 hours
[7] = 12 h, 1 µM, compound concentration 1 uM, replicate 1
[8] = 12 h, 1 µM, compound concentration 1 uM, replicate 2
[9] = 12 h, 10 µM, compound concentration 10 uM, replicate 1
[10] = 12 h, 10 µM, compound concentration 10 uM, replicate 2
[11] = 24 h, 1 µM, compound concentration 1 uM, replicate 1
[12] = 24 h, 1 µM, compound concentration 1 uM, replicate 2
[13] = 24 h, 10 µM, compound concentration 10 uM, replicate 1
[14] = 24 h, 10 µM, compound concentration 10 uM, replicate 2

Structure (SMILES): CN(C)CCOc1ccc(-c2nc(-c3ccncc3)c(-c3ccc4c(c3)CC/C4=N\O)[nH]2)cc1 [SB590885]
- Growth Rate (HEK-293T; 0 h, replicate number 1, timepoint 0 hours): 1
- Growth Rate (HEK-293T; [3]): 0
- Growth Rate (HEK-293T; [4]): 0
- Growth Rate (HEK-293T; [5]): 0
- Growth Rate (HEK-293T; [6]): 0
- Population Apoptotic (%) (U2OS [1]; [7]): 72%
- Population Fragmented Nuclei (%) (U2OS [1]; [7]): 22%
- Population Healthy Nuclei (%) (U2OS [1]; [7]): 42%
- Population Hoechst High Intensity Objects (%) (U2OS [1]; [7]): 9%
- Population Membrane Permeable-Phenotype (%) (U2OS [1]; [7]): 45%
- Population Mitochondria Different-Phenotype (%) (U2OS [1]; [7]): 30%
- Population Mitotic Cells (%) (U2OS [1]; [7]): 27%
- Population Normal (%) (U2OS [1]; [7]): 90%
- Population Pyknosed Nuclei (%) (U2OS [1]; [7]): 34%
- Population Tubulin-Different-Phenotype (%) (U2OS [1]; [7]): 54%
- Total Cell Count (U2OS [1]; [7]): 200
- Population Apoptotic (%) (U2OS [1]; [8]): 88%
- Population Fragmented Nuclei (%) (U2OS [1]; [8]): 41%
- Population Healthy Nuclei (%) (U2OS [1]; [8]): 34%
- Population Hoechst High Intensity Objects (%) (U2OS [1]; [8]): 15%
- Population Membrane Permeable-Phenotype (%) (U2OS [1]; [8]): 38%
- Population Mitochondria Different-Phenotype (%) (U2OS [1]; [8]): 28%
- Population Mitotic Cells (%) (U2OS [1]; [8]): 11%
- Population Normal (%) (U2OS [1]; [8]): 84%
- Population Pyknosed Nuclei (%) (U2OS [1]; [8]): 23%
- Population Tubulin-Different-Phenotype (%) (U2OS [1]; [8]): 51%
- Total Cell Count (U2OS [1]; [8]): 155
- Population Apoptotic (%) (U2OS [1]; [9]): 42%
- Population Fragmented Nuclei (%) (U2OS [1]; [9]): 5%
- Population Hoechst High Intensity Objects (%) (U2OS [1]; [9]): 3%
- Population Membrane Permeable-Phenotype (%) (U2OS [1]; [9]): 11%
- Population Mitochondria Different-Phenotype (%) (U2OS [1]; [9]): 23%
- Population Mitotic Cells (%) (U2OS [1]; [9]): 57%
- Population Normal (%) (U2OS [1]; [9]): 96%
- Population Pyknosed Nuclei (%) (U2OS [1]; [9]): 7%
- Population Tubulin-Different-Phenotype (%) (U2OS [1]; [9]): 26%
- Total Cell Count (U2OS [1]; [9]): 149
- Population Apoptotic (%) (U2OS [1]; [10]): 37%
- Population Fragmented Nuclei (%) (U2OS [1]; [10]): 6%
- Population Healthy Nuclei (%) (U2OS [1]; [10]): 87%
- Population Hoechst High Intensity Objects (%) (U2OS [1]; [10]): 10%
- Population Membrane Permeable-Phenotype (%) (U2OS [1]; [10]): 14%
- Population Mitochondria Different-Phenotype (%) (U2OS [1]; [10]): 28%
- Population Mitotic Cells (%) (U2OS [1]; [10]): 62%
- Population Normal (%) (U2OS [1]; [10]): 89%
- Population Pyknosed Nuclei (%) (U2OS [1]; [10]): 5%
- Population Tubulin-Different-Phenotype (%) (U2OS [1]; [10]): 33%
- Total Cell Count (U2OS [1]; [10]): 78
- Population Apoptotic (%) (U2OS [1]; [11]): 85%
- Population Fragmented Nuclei (%) (U2OS [1]; [11]): 15%
- Population Healthy Nuclei (%) (U2OS [1]; [11]): 38%
- Population Hoechst High Intensity Objects (%) (U2OS [1]; [11]): 19%
- Population Membrane Permeable-Phenotype (%) (U2OS [1]; [11]): 34%
- Population Mitochondria Different-Phenotype (%) (U2OS [1]; [11]): 34%
- Population Mitotic Cells (%) (U2OS [1]; [11]): 14%
- Population Normal (%) (U2OS [1]; [11]): 80%
- Population Pyknosed Nuclei (%) (U2OS [1]; [11]): 45%
- Population Tubulin-Different-Phenotype (%) (U2OS [1]; [11]): 37%
- Total Cell Count (U2OS [1]; [11]): 280
- Population Apoptotic (%) (U2OS [1]; [12]): 91%
- Population Fragmented Nuclei (%) (U2OS [1]; [12]): 35%
- Population Healthy Nuclei (%) (U2OS [1]; [12]): 25%
- Population Hoechst High Intensity Objects (%) (U2OS [1]; [12]): 21%
- Population Membrane Permeable-Phenotype (%) (U2OS [1]; [12]): 33%
- Population Mitochondria Different-Phenotype (%) (U2OS [1]; [12]): 41%
- Population Mitotic Cells (%) (U2OS [1]; [12]): 8%
- Population Normal (%) (U2OS [1]; [12]): 78%
- Population Pyknosed Nuclei (%) (U2OS [1]; [12]): 38%
- Population Tubulin-Different-Phenotype (%) (U2OS [1]; [12]): 30%
- Total Cell Count (U2OS [1]; [12]): 196
- Population Apoptotic (%) (U2OS [1]; [13]): 44%
- Population Fragmented Nuclei (%) (U2OS [1]; [13]): 5%
- Population Healthy Nuclei (%) (U2OS [1]; [13]): 90%
- Population Hoechst High Intensity Objects (%) (U2OS [1]; [13]): 2%
- Population Membrane Permeable-Phenotype (%) (U2OS [1]; [13]): 12%
- Population Mitochondria Different-Phenotype (%) (U2OS [1]; [13]): 21%
- Population Mitotic Cells (%) (U2OS [1]; [13]): 55%
- Population Normal (%) (U2OS [1]; [13]): 97%
- Population Pyknosed Nuclei (%) (U2OS [1]; [13]): 3%
- Population Tubulin-Different-Phenotype (%) (U2OS [1]; [13]): 30%
- Total Cell Count (U2OS [1]; [13]): 144
- Population Apoptotic (%) (U2OS [1]; [14]): 50%
- Population Fragmented Nuclei (%) (U2OS [1]; [14]): 7%
- Population Healthy Nuclei (%) (U2OS [1]; [14]): 89%
- Population Hoechst High Intensity Objects (%) (U2OS [1]; [14]): 7%
- Population Membrane Permeable-Phenotype (%) (U2OS [1]; [14]): 8%
- Population Mitochondria Different-Phenotype (%) (U2OS [1]; [14]): 38%
- Population Mitotic Cells (%) (U2OS [1]; [14]): 50%
- Population Normal (%) (U2OS [1]; [14]): 92%
- Population Tubulin-Different-Phenotype (%) (U2OS [1]; [14]): 37%
- Total Cell Count (U2OS [1]; [14]): 80
- Growth Rate (U2OS [2]; 0 h, replicate number 2, timepoint 0 hours): 1
- Growth Rate (U2OS [2]; [3]): 0
- Growth Rate (U2OS [2]; [4]): 0
- Growth Rate (U2OS [2]; [5]): 0
- Growth Rate (U2OS [2]; [6]): 0
